Source: PubChem BioAssay
GASC1 inh: inhibitors of GASC-1 (KDM4C) histone demethylase, primary screen, biochemical, single concentration HTS; GST-KDM4C 2-372, H3K9me3 peptide, LANCE TR-FRET; 0.15% of 96,000 active; AID 720574, 2013; inhibition, % at 12.5 µM;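 active = mean replicate inhibition above about 25%, with at least 55% of replicates also reaching it, limit read from the data, passing the limit was not always enough; inconclusive = only one of those two conditions met; inactive = neither condition met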
Target sequence (Q9H3R0 2-372 limits assumed): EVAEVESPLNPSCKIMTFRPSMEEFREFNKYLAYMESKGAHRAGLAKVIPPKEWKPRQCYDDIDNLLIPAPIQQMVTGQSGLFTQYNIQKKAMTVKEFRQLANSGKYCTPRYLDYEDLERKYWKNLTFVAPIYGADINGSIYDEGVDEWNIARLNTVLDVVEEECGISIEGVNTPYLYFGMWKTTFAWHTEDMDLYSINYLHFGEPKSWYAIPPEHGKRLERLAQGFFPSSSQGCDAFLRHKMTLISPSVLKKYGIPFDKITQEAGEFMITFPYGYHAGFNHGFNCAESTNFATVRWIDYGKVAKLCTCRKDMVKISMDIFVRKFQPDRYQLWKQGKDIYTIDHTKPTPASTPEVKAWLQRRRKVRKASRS
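Test system: N-terminal GST-fused human GASC-1 (KDM4C) fragment, residues 2-372; quantity: GASC-1 enzyme at 10 nM final in reaction; dosing: single dose; schedule: 30 min demethylation and 1 h detection at room temperature; signal: LANCE TR-FRET, excitation 340 nm, emissions 618 and 671 nm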
IDH1 mut inh: inhibitors of IDH1 R132H reductase, primary screen, biochemical, plate reader, single point; diaphorase/resazurin fluorescence, 60 min; 0.18% of 70,000 active; AID 624101, 2012; inhibition, % at 10 µM; in the data active = inhibition above about 34%; inconclusive = no clear call, values can overlap the other calls; inactive = below about 11%;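 also: 0% = DMSO and 100% = no enzyme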
Pf Dd2 inh: P. falciparum Dd2 growth inhibitors, primary screen, SYBR Green fluorescence, single dose replicates; activity change, % at 10 µM; 2.3% of 94,000 active; 72 h; active compounds read low; AID 1159554, 2015; in the data active = activity change below about -80%; inconclusive = no clear call, values can overlap the other calls
T cruzi growth-1: T. cruzi intracellular proliferation inhibitors, primary screen, cell-based, beta-gal Tulahuen parasites, NIH3T3 host, luminescence; 5.9% of 77,000 active; T. cruzi beta-gal in NIH3T3, GalScreen luminescence, 90 h; inhibition, % at 8.34 µM;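 active = mean inhibition above about 93%, with at least 55% of replicates each passing it, limit read from the data, passing the limit was not always enough; inconclusive = only one of those two conditions holds; inactive = neither condition holds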
T cruzi growth-2: T. cruzi intracellular proliferation inhibitors, confirmation, cell-based, NIH3T3 host, beta-gal parasite, luminescence, cherry-pick | T. cruzi beta-gal in NIH3T3, GalScreen luminescence, 90 h | inhibition, % at 8.35 µM | 72% of 5,600 active | shares compounds with T cruzi growth-1 | AID 651739, 2012;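 active = mean replicate inhibition above about 95% and at least 55% of replicates individually reaching it, limit read from the data; inconclusive = only one of the two criteria is met; inactive = neither criterion is met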
T cruzi growth-3: inhibitors of intracellular T. cruzi replication, confirmation, NIH3T3 host cells, beta-gal parasites, cherry-pick, set 2; shares compounds with T cruzi growth-1; T. cruzi beta-gal in NIH3T3, GalScreen luminescence, 90 h; inhibition, % at 2.09 µM; 21% of 5,600 active; AID 651740, 2012;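 active = mean inhibition above about 95%, with at least 55% of replicates also reaching it, limit read from the data; inconclusive = meets just one of the two conditions; inactive = meets neither condition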;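 also: plate controls were neutral control median for no effect and positive control median for full effect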
NIH3T3 tox: cytotoxicity in mouse NIH/3T3 fibroblasts, confirmation, cytotoxicity control for T. cruzi proliferation inhibitor project, cell-based, cherry-pick, single point; shares compounds with T cruzi growth-1; NIH/3T3 viability, CellTiter-Glo ATP luminescence, 90 h; cytotoxicity (signal decrease), % at 8.35 µM; 14% of 5,600 active;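 active = mean signal decrease across replicates above about 35% based on untreated-well scatter, with enough replicates individually passing, limit read from the data; inconclusive = no rule stated though some were filed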;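 also: 0% = median of neutral control wells and 100% = median of positive control wells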
NIH3T3 tox 2: NIH/3T3 fibroblast cytotoxicity, confirmation, cytotoxicity control, cell-based, cherry-pick, single point, set 2; shares compounds with T cruzi growth-1; inhibition, % at 24.9 µM; 56% of 5,600 active; NIH/3T3 viability, CellTiter-Glo ATP luminescence, 90 h;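 active = mean loss of cell viability signal at or above a set limit, and enough replicates individually reaching it; inconclusive = meets only the mean limit or only the replicate share; inactive = meets neither condition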;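 also: 0% = median of neutral control wells and 100% = median of positive control wells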
Active calls of the source: *; ? = inconclusive; . = no result given; ! = not confirmed by another sample. Compounds with a hit are over-represented: about 5.8% of the library has one in this group of screens.

SMILES | GASC1 inh | IDH1 mut inh | Pf Dd2 inh | T cruzi growth-1 | T cruzi growth-2 | T cruzi growth-3 | NIH3T3 tox | NIH3T3 tox 2
C[C@H](CO)N1C[C@H](C)[C@H](CN(C)C(=O)Nc2ccc(F)cc2)OCCCC[C@H](C)Oc2ccc(NC(=O)c3ccccc3)cc2C1=O | -2 | 0 | -57 | ? | 107* | 76 | -23 | 2
C[C@@H]1CN([C@H](C)CO)C(=O)c2cccc(NC(=O)Nc3cccc4ccccc34)c2O[C@H]1CN(C)C(=O)Nc1ccc(F)cc1 | 0 | -1 | -53 | 99* | 103* | 60 | 5 | 21
CCN(CC(=O)Nc1cccc([N+](=O)[O-])c1)S(=O)(=O)c1ccc(C)cc1 | . | 0 | . | . | . | . | . | .
C[C@H]1CN([C@@H](C)CO)C(=O)c2cccc(NC(=O)CCCCCC(=O)Nc3ccccc3N)c2O[C@@H]1CN(C)S(=O)(=O)c1ccc(Cl)cc1 | -3 | 1 | ? | 106* | 105* | 69 | 31 | 21
COc1ccc(CN(C)C[C@@H]2OCCCC[C@@H](C)Oc3ccc(NS(=O)(=O)c4ccccc4)cc3C(=O)N([C@H](C)CO)C[C@@H]2C)cc1 | 0 | . | -25 | -99 | . | . | . | .
COc1ccc(Cl)cc1N(CC(=O)Nc1cc(Cl)cc(Cl)c1)S(C)(=O)=O | . | 0 | . | . | . | . | . | .
O=C(c1cccc(F)c1)N1CCCCN2[C@H](CO)[C@@H](c3ccc(-c4ccc(F)cc4)cc3)[C@@H]2C1 | . | . | 13 | 104* | 105* | ? | 19 | 106*
OC[C@H]1Nc2ccc(-c3cccc(F)c3)cc2[C@H]2[C@@H]1CCN2Cc1ccc(F)cc1 | 1 | . | -73 | 94 | . | . | . | .
COc1cccc(-c2ccc3c(c2)[C@@H]2[C@@H](CCN2S(=O)(=O)c2ccc(F)cc2)[C@@H](CO)N3C)c1 | -2 | . | -20 | 80 | . | . | . | .
C[C@H](CO)N1C[C@H](C)[C@@H](CN(C)Cc2ccc(C(F)(F)F)cc2)OCCCC[C@H](C)Oc2ccc(NC(=O)Nc3ccc(C(F)(F)F)cc3)cc2C1=O | 12 | . | 38 | 32 | . | . | . | .
COc1ccc(S(=O)(=O)N2CC[C@@H]3[C@H]2c2cc(-c4ccccc4F)ccc2N(C)[C@H]3CO)cc1 | -9 | . | -22 | 56 | . | . | . | .
C[C@@H]1CN([C@@H](C)CO)C(=O)c2cccc(NC(=O)c3ccc(-c4nccs4)cc3)c2O[C@@H]1CN(C)C(=O)Nc1ccc(C(F)(F)F)cc1 | -3 | -8 | -70 | ? | 108* | 91 | 26 | 98*
COc1ccccc1-c1ccc2c(c1)O[C@H](CN(C)S(=O)(=O)c1ccc(C)cc1)[C@H](C)CN([C@@H](C)CO)S2(=O)=O | -2 | . | -47 | 128* | 104* | ? | ? | 58*
CCCC#Cc1ccc2c(c1)O[C@H](CN(C)C(=O)c1ccccc1F)[C@@H](C)CN([C@H](C)CO)S2(=O)=O | -3 | 0 | -78 | 111* | 110* | 84 | -19 | 8
CC(C)C#Cc1ccc2c(c1)O[C@H](CN(C)Cc1ccccn1)[C@@H](C)CN([C@H](C)CO)S2(=O)=O | . | -7 | -72 | ? | 102* | 74 | 65* | 54*
C[C@@H]1CN([C@@H](C)CO)C(=O)c2cc(C3=CCCC3)cnc2O[C@@H]1CN(C)Cc1ccccc1 | -1 | -1 | -26 | ? | ? | 36 | -11 | 17
CS(=O)(=O)N1[C@@H](C#N)[C@@H](c2ccc(C#CC3CC3)cc2)[C@@H]1CO | -2 | . | -28 | 103* | 107* | ? | -22 | 16
COc1ccccc1N1CCN(CCC(=O)Nc2ccc(Br)c(C)c2)CC1 | . | 0 | . | . | . | . | . | .
C[C@@H]1CCCCO[C@H](CN(C)Cc2ccccc2)[C@@H](C)CN([C@@H](C)CO)C(=O)c2cc(NC(=O)CCCCCC(=O)Nc3ccccc3N)ccc2O1 | 1 | . | -80 | 95 | . | . | . | .
C[C@@H]1CN([C@H](C)CO)S(=O)(=O)c2ccc(C#CCC3CCCC3)cc2O[C@@H]1CN(C)C(=O)CC1CC1 | -1 | 0 | -70 | 112* | 96* | 95 | 13 | 105*
C[C@@H]1CCCCO[C@@H](CN(C)C(=O)Nc2cccc3ccccc23)[C@H](C)CN([C@@H](C)CO)C(=O)c2cc(NC(=O)c3ccncc3)ccc2O1 | -1 | 0 | -73 | 32 | . | . | . | .
C[C@@H]1CN([C@H](C)CO)S(=O)(=O)c2ccc(C#Cc3ccc(F)cc3)cc2O[C@H]1CN(C)S(C)(=O)=O | -3 | 0 | -72 | 97* | 98* | 38 | ? | 55*
C[C@H](CO)N1C[C@H](C)[C@@H](CN(C)C(=O)c2ccccc2F)Oc2ncc(C#Cc3cccc(F)c3)cc2C1=O | -1 | 1 | -87* | 99* | 103* | 36 | -11 | -10
C[C@H]1CCCCO[C@H](CN(C)Cc2ccc(C(F)(F)F)cc2)[C@@H](C)CN([C@@H](C)CO)C(=O)c2cc(NC(=O)c3ccncc3)ccc2O1 | 0 | . | -61 | 98* | 103* | 31 | 3 | 106*
CCC(=O)N1CCCCN2[C@@H](CO)[C@@H](c3ccc(-c4cccc(C#N)c4)cc3)[C@@H]2C1 | 1 | . | -54 | 112* | 90 | 92 | 7 | 13
SMILES | GASC1 inh | IDH1 mut inh | Pf Dd2 inh | T cruzi growth-1 | T cruzi growth-2 | T cruzi growth-3 | NIH3T3 tox | NIH3T3 tox 2
COc1cc(NC(=O)COc2ccc(C(C)C)cc2)ccc1-c1cc2ccccc2oc1=O | . | 0 | . | . | . | . | . | .
C[C@@H]1CN([C@@H](C)CO)C(=O)Cc2cc(NC(=O)Nc3cccc4ccccc34)ccc2O[C@H]1CN(C)Cc1ccc2c(c1)OCO2 | -1 | 0 | -7 | 109* | 110* | 70 | 29 | -2
C[C@@H]1CCCCO[C@H](CN(C)S(=O)(=O)c2ccc(F)cc2)[C@@H](C)CN([C@H](C)CO)C(=O)c2cc(NC(=O)Nc3ccc(C(F)(F)F)cc3)ccc2O1 | . | 1 | -71 | 103* | 109* | 79 | 16 | 51*
COC(=O)[C@H]1[C@H](CO)[C@H]2Cn3c(ccc(/C=C/c4ccccc4)c3=O)[C@H]2N1C(=O)c1cnccn1 | -2 | . | -11 | 101* | 40 | 8 | -14 | 40*
COc1ccc(N2C(=O)CC(SCC(=O)Nc3ccc(Cl)c(Cl)c3)C2=O)cc1 (centres undefined) | . | 0 | . | . | . | . | . | .
CC(C)CC#Cc1ccc2c(c1)O[C@@H](CN(C)C(=O)c1ccccc1)[C@@H](C)CN([C@@H](C)CO)S2(=O)=O | -6 | 0 | -70 | 120* | 102* | 88 | 27 | 103*
